Holding throughout (assay type): functional
For experiment [1], the system named is Lactuca sativa. Briefly: Phytotoxic activity against Latuca sativa assessed as radicle length elongation at 15 ppm. In short, it runs like this:
(§1)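 Radicle length of treated seedlings was compared with untreated controls and reported as the percentage difference from the control, which is set to zero. Negative values mean inhibition and positive values mean stimulation. Germination and root length were also compared between treated and control seeds using Student's t-test (p < 0.05).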

For experiment [2], the system named is Avena sativa. In words: Phytotoxic activity against Avena sativa assessed as radicle length elongation at 150 ppm. The procedure, abridged:
as §1

Experiment [3] has as its system Lactuca sativa. Briefly: Phytotoxic activity against Latuca sativa assessed as radicle length elongation at 150 ppm. In short, it runs like this: as §1
Experiment [4] deals with Avena sativa. Briefly: Phytotoxic activity against Avena sativa assessed as radicle length elongation at 15 ppm. In short, it runs like this:
as §1

The test system of experiment [5] is Lactuca sativa. In words: Phytotoxic activity against Latuca sativa assessed as radicle length elongation at 400 ppm. In short, it runs like this: as §1
The subject of experiment [6] is Avena sativa. Briefly: Phytotoxic activity against Avena sativa assessed as radicle length elongation at 400 ppm. The procedure, abridged: as §1

Each structure is given as a SMILES string.

For the molecule `CO[C@@]12C[C@H]3[C@@H](C[C@H]4O[C@]45CC=CC(=O)[C@]35C)[C@@H]3CC[C@@](O)([C@@H]([C@H]4CC(C)=C(C)C(=O)O4)CO1)[C@]32C` [12-O-METHYLJABOROSALACTONE 38], the Activity in the experiment on Lactuca sativa [1] is on record as -8.7%; in the experiment on Avena sativa [2] it was 1.5%; in the experiment with Lactuca sativa [3], -22.7%; in the experiment on Avena sativa [4] it was 15.3%; in the experiment with Lactuca sativa [5] it was -74.7%; in the experiment with Avena sativa [6], -24.5%.
As for `CCO[C@@]12C[C@H]3[C@@H](C[C@@H](O)[C@@]4(Cl)CC=CC(=O)[C@]34C)[C@@H]3CC[C@@](O)([C@H](C)[C@@H]([C@@H]4OC(=O)C(C)=C4C)O1)[C@]32C` [12-O-ETHYLJABOROSALACTONE 42], the Activity with Lactuca sativa [1] is given as 2.7%; with Avena sativa [2], -11.2%; in the experiment on Lactuca sativa [3], -25.7%; with Avena sativa [4] it was 3.5%; in the experiment on Lactuca sativa [5], -65.1%; in the experiment on Avena sativa [6], -32.2%.
As to `CC1=C(C)[C@H]([C@H]2O[C@@]3(O)C[C@H]4[C@@H](C[C@H]5O[C@]56CC=CC(=O)[C@]46C)[C@@H]4CC[C@@](O)([C@@H]2C)[C@]43C)OC1=O` [TRECHONOLIDE A], the Activity with Lactuca sativa [1] was 3.7%; with Avena sativa [2], -11.7%; with Lactuca sativa [3], -8.4%; with Avena sativa [4] it was 2.5%; in the experiment with Lactuca sativa [5] it was 2.5%; with Avena sativa [6], 4%.
In the case of `CC1=C(C)[C@H]([C@H]2O[C@@]3(O)C[C@H]4[C@@H](C[C@@H](O)[C@@]5(O)CC=CC(=O)[C@]45C)[C@@H]4CC[C@@](O)([C@@H]2C)[C@]43C)OC1=O` [JABOROTETROL], the Activity in the experiment with Lactuca sativa [1] is listed as -3.9%; with Avena sativa [2], 2.7%; with Lactuca sativa [3], -5.5%; in the experiment on Avena sativa [4] it was -10.2%; with Lactuca sativa [5] it was -4%; with Avena sativa [6], -5.9%.
As to `CC1=C(C)C(=O)O[C@@H]([C@H]2CO[C@@]3(O)C[C@H]4[C@@H](C[C@H]5O[C@]56CC=CC(=O)[C@]46C)[C@@H]4CC[C@]2(O)[C@]43C)C1` [JABOROSALACTONE], the Activity is reported as -1.6% in the experiment on Lactuca sativa [1]; 2.4% in the experiment on Avena sativa [2]; -46.2% with Lactuca sativa [3]; -13.9% with Avena sativa [4]; -58.6% in the experiment on Lactuca sativa [5]; -36.5% in the experiment with Avena sativa [6].
